We go through 13 compounds from ChEMBL document CHEMBL1146494, “Anthrone and oxanthrone C-glycosides from Picramnia latifolia collected in Peru” (J Nat Prod, 2004).

For one series, the system named is MCF7. Description: Cytotoxicity against human MCF7 cells. In kind it is functional. Conditions: read-out: ED50 (the source's name).
The nature of series [1]: Cytotoxicity against HUVEC. The class given is cell-based. Conditions: human, HUVEC cells; read-out: ED50 (the source's name).
The next series has as its system Lu1. Description: Cytotoxicity against human Lu1 cells. In kind it is functional. Conditions: read-out: ED50 (the source's name).
The subject of a further series is LNCaP. Description: Cytotoxicity against human LNCAP cells. The class given is functional. Conditions: read-out: ED50 (the source's name).
Series [2] deals with Mus musculus. The experiment in a line: Toxicity in human Lu1 cells xenografted mouse at 6.25 to 50 mg/kg, ip after 4 days. The class given is organism-based. Also on record: dose 6.25-50 mg/kg, route intraperitoneal. Conditions: in vivo, 96 h. Summed up:
(§1)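 In vivo hollow fiber assay in mice. Fibers containing the cancer cells were implanted at intraperitoneal and subcutaneous sites. The compound was given i.p. at 6.25, 12.5, 25 and 50 mg/kg body weight per injection, once daily for 4 days. Readouts were growth of the fiber-borne cells at each site, plus body weight and overt toxicity over the test period.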
For orientation: Xenograft models place foreign cells or tissue in a host animal.

Series [3] deals with Mus musculus. The experiment in a line: Toxicity in human MCF7 cells xenografted mouse at 6.25 to 50 mg/kg, ip after 4 days. The class given is organism-based. More on the design: dose 6.25-50 mg/kg, route intraperitoneal. Conditions: in vivo, 96 h. Summed up:
as §1

The test system of series [4] is Mus musculus. Description: Toxicity in human LNCAP cells xenografted mouse at 6.25 to 50 mg/kg, ip after 4 days. Also on record: dose 6.25-50 mg/kg, route intraperitoneal. The class given is organism-based. Conditions: in vivo, 96 h. Summed up: as §1

Structures are written as SMILES. Values after ≈ are worked out from the molar mass of the structure shown. Some results are limits rather than exact numbers.

As to `Cc1cc(O)c2c(c1)-c1cccc3ccc(O)c(c13)C2=O`, the EC50 in the series on MCF7, with Lu1 and in the series on LNCaP was above 5 µg/mL in each case. Besides, in series [1], the CC50 is above 5 µg/mL.

In the case of `Cc1cc(O)c2c(c1)C(=O)c1cccc(O[C@@H]3O[C@H](CO)[C@@H](O)[C@H](O)[C@H]3O)c1C2=O` [PULMATIN], the EC50 in the series with MCF7, in the series with Lu1 and in the series with LNCaP was above 5 µg/mL throughout. Also, the CC50 in series [1] is above 5 µg/mL.

Turning to `O=c1ccc2ccc(O)cc2o1` [UMBELLIFERONE], the EC50 with MCF7, in the series with Lu1 and with LNCaP was above 5 µg/mL in each case. Besides, the CC50 in series [1] is above 5 µg/mL.

Turning to `Cc1cc(O)c2c(c1)[C@@H](C[C@H]1OC[C@@H](OC(=O)c3ccccc3)[C@@H](O)[C@@H]1O)c1cccc(O)c1C2=O` [PICRAMNIOSIDE G], the EC50 in the series with MCF7, in the series on Lu1 and with LNCaP was above 5 µg/mL in each case. Also, the CC50 in series [1] is above 5 µg/mL.

For the compound `CC[C@H](CC[C@@H](C)[C@H]1CC[C@H]2[C@@H]3CC=C4C[C@@H](O)CC[C@]4(C)[C@H]3CC[C@]12C)C(C)C` [BETA-SITOSTEROL], the EC50 in the series with MCF7, in the series on Lu1 and with LNCaP was above 5 µg/mL each time. In addition, the CC50 in series [1] was above 5 µg/mL.

For the compound `Cc1cc(O)c2c(c1)C(=O)c1ccc(O)c(O)c1C2=O`, the Activity result in the series with Mus musculus [2], in the series with Mus musculus [3] and with Mus musculus [4] was “Non-toxic” each time. Moreover, the EC50 in the series with MCF7 turned out to be 4.7 µg/mL (≈ 17.4 µM); with Lu1, 3 µg/mL (≈ 11.1 µM); with LNCaP, 3.6 µg/mL (≈ 13.3 µM). In addition, in series [1], the CC50 turned out to be 5 µg/mL (≈ 18.5 µM).

As for `Cc1cc(O)c2c3c(cccc13)-c1cccc(O)c1C2=O`, the EC50 in the series on MCF7, in the series on Lu1 and with LNCaP was above 5 µg/mL each time. In series [1], the CC50 was above 5 µg/mL.

Regarding `Cc1cc(O[C@@H]2O[C@H](CO)[C@@H](O)[C@H](O)[C@H]2O)c2c(c1)C(=O)c1cccc(O)c1C2=O` [CHRYSOPHANEIN], the EC50 in the series with MCF7, in the series with Lu1 and in the series on LNCaP was above 5 µg/mL in each case. Also, the CC50 in series [1] is above 5 µg/mL.

For `COc1cc(O)c2c(c1)C(=O)c1c(O)cc(C)cc1C2=O`, the EC50 in the series with MCF7, in the series with Lu1 and with LNCaP was above 5 µg/mL each time. Further, the CC50 in series [1] is above 5 µg/mL.

As to `Cc1cc(O)c2c(c1)C(=O)c1cccc(O)c1C2=O` [CHRYSOPHANOL], the EC50 in the series with MCF7, in the series with Lu1 and in the series on LNCaP was above 5 µg/mL each time. In series [1], the CC50 is above 5 µg/mL.

Take `COc1cc2ccc(=O)oc2cc1O` [SCOPOLETIN]: the EC50 in the series with MCF7, in the series with Lu1 and in the series with LNCaP was above 5 µg/mL throughout. Moreover, the CC50 in series [1] is above 5 µg/mL.

Regarding `CC[C@H](CC[C@@H](C)[C@H]1CC[C@H]2[C@@H]3CC=C4C[C@@H](O[C@@H]5O[C@H](CO)[C@@H](O)[C@H](O)[C@H]5O)CC[C@]4(C)[C@H]3CC[C@]12C)C(C)C` [SITOGLUSIDE], the EC50 in the series with MCF7, with Lu1 and with LNCaP was above 5 µg/mL each time. The CC50 in series [1] was above 5 µg/mL.

Turning to `Cc1cc(O)c2c(c1)[C@H](C[C@H]1OC[C@@H](OC(=O)c3ccccc3)[C@@H](O)[C@@H]1O)c1cccc(O)c1C2=O` [PICRAMNIOSIDE H], the EC50 in the series on MCF7, in the series on Lu1 and with LNCaP was above 5 µg/mL in each case. In series [1], the CC50 is above 5 µg/mL.
